Calls of active or inactive are those of the source. The calls are words filed in the database; no cut-off is given here.
Experiments:
SGC-7901 [1] = assay: Inhibition of Akt/mTOR signalling pathway in human SGC-7901 cells assessed as decrease in AKT phosphorylation at Ser473 residue at 0.5 to 1.5 umol/L after 48 hrs by Western blot analysis; format: cell-based; conditions: dose micromol/L 0.5-1.5, time 48.0 hrs
Summary of the method: (§1)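 Cells treated with graded concentrations or DMSO for 48 h, then harvested and lysed. Lysates denatured, resolved by SDS-PAGE and transferred to nitrocellulose. Membranes blocked with 5% skimmed milk and probed with primary antibodies at 4 °C for 8 h, then with secondary antibodies. Bands detected by ECL.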

MGC-803 [2] = assay: Inhibition of Ras/Raf/MEK/ERK signalling pathway in human MGC-803 cells assessed as effect on RAS level at 0.5 to 1.5 umol/L after 48 hrs by Western blot analysis; format: cell-based; conditions: dose micromol/L 0.5-1.5, time 48.0 hrs; summary of the method: as §1
MGC-803 [3] = assay: Inhibition of Akt/mTOR signalling pathway in human MGC-803 cells assessed as decrease in AKT phosphorylation at Ser473 residue at 0.5 to 1.5 umol/L after 48 hrs by Western blot analysis; format: cell-based; conditions: dose micromol/L 0.5-1.5, time 48.0 hrs; summary of the method: as §1
MGC-803 [4] = assay: Induction of apoptosis in human MGC-803 cells assessed as cleavage of PARP at 0.5 to 1.5 umol/L after 48 hrs Western blot analysis; format: functional, cell-based; conditions: dose micromol/L 0.5-1.5, time 48.0 hrs
Summary of the method: (§2)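 Western blot. Cells were treated with compound concentrations or DMSO for 48 h, then lysed, and lysates were denatured, run on SDS-PAGE and transferred to nitrocellulose. After blocking in 5% skimmed milk, membranes were incubated with primary antibodies at 4 °C for 8 h, then secondary antibodies, with ECL detection.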

MGC-803 [5] = assay: Cell cycle arrest at M phase in human MGC-803 cells assessed as upregulation of p-Histone-3 level at 0.5 to 1.5 umol/L after 48 hrs by Western blot analysis; format: functional, cell-based; conditions: dose micromol/L 0.5-1.5, time 48.0 hrs; summary of the method: as §2
HGC-27 [6] = assay: Induction of apoptosis in human HGC-27 cells after 48 hrs by flow cytometry analysis; format: functional, cell-based; conditions: dose micromol/L 0.5-1.5, time 48.0 hrs
SGC-7901 [7] = assay: Inhibition of Ras/Raf/MEK/ERK signalling pathway in human SGC-7901 cells assessed as decrease in ERK1/2 phosphorylation after 48 hrs by Western blot analysis; format: cell-based; conditions: dose micromol/L 0.5-1.5, time 48.0 hrs; summary of the method: as §1
SGC-7901 [8] = assay: Inhibition of colony formation in human SGC-7901 cells at 0.5 to 1.5 umol/L after 7 days by crystal violet staining based assay; format: functional, cell-based; conditions: dose micromol/L 0.5-1.5, time 7.0 day
Summary of the method: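 5000 cells per well seeded and held 24 h at 37 °C, 5% CO2, then exposed to graded concentrations (0.5, 1, 1.5 µmol/L). After 7 days the medium was removed and wells were washed twice with PBS. Colonies fixed in 4% paraformaldehyde and stained with 0.1% crystal violet.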

MCF7 = assay: Anticancer activity against human MCF7 cells assessed as inhibition of cell proliferation after 48 hrs by MTT assay; format: functional, cell-based; conditions: MCF7, 48 h
Summary of the method: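 MTT assay with 48 h compound exposure. MTT solution was then added and incubated 4 h at 37 °C, the supernatant discarded and formazan dissolved in DMSO, with absorbance read at 490 nm. IC50 values were calculated from three independent experiments, reported as mean SD.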

MGC-803 [9] = assay: Induction of apoptosis in human MGC-803 cells assessed as downregulation of c-IAP1 level at 0.5 to 1.5 umol/L after 48 hrs Western blot analysis; format: functional, cell-based; conditions: dose micromol/L 0.5-1.5, time 48.0 hrs; summary of the method: as §2
HGC-27 [10] = assay: Inhibition of Ras/Raf/MEK/ERK signalling pathway in human HGC-27 cells assessed as effect on RAS level at 0.5 to 1.5 umol/L after 48 hrs by Western blot analysis; format: cell-based; conditions: dose micromol/L 0.5-1.5, time 48.0 hrs; summary of the method: as §1
HGC-27 [11] = assay: Induction of apoptosis in human HGC-27 cells assessed as downregulation of c-IAP1 level at 0.5 to 1.5 umol/L after 48 hrs Western blot analysis; format: functional, cell-based; conditions: dose micromol/L 0.5-1.5, time 48.0 hrs; summary of the method: as §2
HGC-27 [12] = assay: Inhibition of Ras/Raf/MEK/ERK signalling pathway in human HGC-27 cells assessed as downregulation of c-Myc expression at 0.5 to 1.5 umol/L after 48 hrs by Western blot analysis; format: cell-based; conditions: dose micromol/L 0.5-1.5, time 48.0 hrs; summary of the method: as §1
SGC-7901 [13] = assay: Anticancer activity against human SGC-7901 cells assessed as cell growth at 0.5 to 1.5 umol/L after 48 hrs by MTT assay relative to control; format: functional; conditions: dose micromol/L 0.5-1.5
HGC-27 [14] = assay: Inhibition of Ras/Raf/MEK/ERK signalling pathway in human HGC-27 cells assessed as decrease in c-Raf phosphorylation after 48 hrs by Western blot analysis; format: cell-based; conditions: dose micromol/L 0.5-1.5, time 48.0 hrs; summary of the method: as §1
SGC-7901 [15] = assay: Cell cycle arrest at G2 phase in human SGC-7901 cells assessed as downregulation of CDK1 level at 0.5 to 1.5 umol/L after 48 hrs by Western blot analysis; format: functional, cell-based; conditions: dose micromol/L 0.5-1.5, time 48.0 hrs; summary of the method: as §2
HGC-27 [16] = assay: Cell cycle arrest at G2 phase in human HGC-27 cells assessed as downregulation of CDK1 level at 0.5 to 1.5 umol/L after 48 hrs by Western blot analysis; format: functional, cell-based; conditions: dose micromol/L 0.5-1.5, time 48.0 hrs; summary of the method: as §2
MGC-803 [17] = assay: Inhibition of Ras/Raf/MEK/ERK signalling pathway in human MGC-803 cells assessed as downregulation of FoxO3a expression at 0.5 to 1.5 umol/L after 48 hrs by Western blot analysis; format: cell-based; conditions: dose micromol/L 0.5-1.5, time 48.0 hrs; summary of the method: as §1
HGC-27 [18] = assay: Induction of apoptosis in human HGC-27 cells assessed as downregulation of Mcl-1 level at 0.5 to 1.5 umol/L after 48 hrs Western blot analysis; format: functional, cell-based; conditions: dose micromol/L 0.5-1.5, time 48.0 hrs; summary of the method: as §2
MGC-803 [19] = assay: Inhibition of Akt/mTOR signalling pathway in human MGC-803 cells assessed as decrease in mTOR phosphorylation at Ser2448 residue at 0.5 to 1.5 umol/L after 48 hrs by Western blot analysis; format: cell-based; conditions: dose micromol/L 0.5-1.5, time 48.0 hrs; summary of the method: as §1
HGC-27 [20] = assay: Induction of apoptosis in human HGC-27 cells assessed as downregulation of Bcl-2 level at 0.5 to 1.5 umol/L after 48 hrs Western blot analysis; format: functional, cell-based; conditions: dose micromol/L 0.5-1.5, time 48.0 hrs; summary of the method: as §2
SGC-7901 [21] = assay: Cell cycle arrest at M phase in human SGC-7901 cells assessed as upregulation of p-Histone-3 level at 0.5 to 1.5 umol/L after 48 hrs by Western blot analysis; format: functional, cell-based; conditions: dose micromol/L 0.5-1.5, time 48.0 hrs; summary of the method: as §2
SGC-7901 [22] = assay: Induction of apoptosis in human SGC-7901 cells assessed as cleavage of caspase-7 at 0.5 to 1.5 umol/L after 48 hrs Western blot analysis; format: functional, cell-based; conditions: dose micromol/L 0.5-1.5, time 48.0 hrs; summary of the method: as §2
SGC-7901 [23] = assay: Inhibition of Ras/Raf/MEK/ERK signalling pathway in human SGC-7901 cells assessed as downregulation of FoxO3a expression at 0.5 to 1.5 umol/L after 48 hrs by Western blot analysis; format: cell-based; conditions: dose micromol/L 0.5-1.5, time 48.0 hrs; summary of the method: as §1
[24] = Selectivity index, ratio of IC50 for human GES1 cells to IC50 for human HGC-27 cells assessed as inhibition of cell proliferation after 48 hrs by MTT assay
Summary of the method: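 Fold selectivity is the IC50 in GES-1 normal gastric epithelial cells divided by the IC50 in the gastric cancer line (HGC-27, MGC-803 or SGC-7901). Both IC50s come from 48 h exposure, MTT (4 h, 37 °C), DMSO solubilisation and 490 nm absorbance, with three independent experiments.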

SGC-7901 [25] = assay: Induction of apoptosis in human SGC-7901 cells after 48 hrs by flow cytometry analysis; format: functional, cell-based; conditions: dose micromol/L 0.5-1.5, time 48.0 hrs
HGC-27 [26] = assay: Cell cycle arrest in human HGC-27 cells assessed as accumulation at G2/M phase at 0.5 to 1.5 umol/L after 48 hrs by RNase/propidium iodide staining based flow cytometry; format: functional; conditions: dose micromol/L 0.5-1.5, time 48.0 hrs
Summary of the method: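 MGC-803, SGC-7901 and HGC-27 cells were seeded in 6-well plates and treated 48 h with compound or DMSO. Cells were then harvested and fixed in 70% cold ethanol at 4 °C for 8 h, and cell-cycle phase distribution was quantified by flow cytometry.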

COc1cc(N(Cc2nc3ccccc3[nH]2)S(=O)(=O)c2ccc(C)cc2)cc(OC)c1OC
inhibition (SGC-7901 [1]): Active | inhibition (MGC-803 [2]): inactive | inhibition (MGC-803 [3]): Active | Activity (MGC-803 [4]): Active | Activity (MGC-803 [5]): Active | Activity (HGC-27 [6]): Dose-dependent effect | inhibition (SGC-7901 [7]): Dose-dependent effect | inhibition (SGC-7901 [8]): Active | IC50 (MCF7): 5.4 µM | Activity (MGC-803 [9]): Active | inhibition (HGC-27 [10]): inactive | Activity (HGC-27 [11]): Active | inhibition (HGC-27 [12]): Active | fold change (FC) (SGC-7901 [13]): <2 | inhibition (HGC-27 [14]): Dose-dependent effect | Activity (SGC-7901 [15]): Active | Activity (HGC-27 [16]): Active | inhibition (MGC-803 [17]): Active | Activity (HGC-27 [18]): Active | inhibition (MGC-803 [19]): Active | Activity (HGC-27 [20]): Active | Activity (SGC-7901 [21]): Active | Activity (SGC-7901 [22]): Active | inhibition (SGC-7901 [23]): Active | Ratio IC50 [24]: 9.4 | Activity (SGC-7901 [25]): Dose-dependent effect | Activity (HGC-27 [26]): Active
